Legend:
Bacilus subtilis = test: MIC, broth-microdilution method; assay type: cell-based
bacterial membranes = test: Membrane permeabilization, influx of viability stain SYTOX Green; assay type: cell-based, B. subtilis; conditions: concentration twice the MIC value
In short: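 Live B. subtilis cells imaged over time by confocal microscopy after exposure to a lethal level of test compound. SYTOX Green was used as a viability stain, with its entry into cells read as membrane permeabilization.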

(−)-Himastatin [(−)-himastatin (1)]
MIC (Bacilus subtilis): 1 µg/mL
time to permeabilization of bacterial membranes (bacterial membranes): ≤ 30 min
